Reference: ChEMBL document CHEMBL1125714, “Novel class of amino acid antagonists at non-N-methyl-D-aspartic acid excitatory amino acid receptors. Synthesis, in vitro and in vivo pharmacology, and neuroprotection” (J Med Chem, 1991)
“And” between values parts separate entries of the source, which are not always exact repeats. Equal values may be shown once.

Tests used:
[1] = molecular target: Glutamate receptor ionotropic AMPA (Homo sapiens, UniProt P42261+P42262+P42263+P48058); assay: Inhibition of the binding of radioligand [3H]AMPA in the presence at low-affinity AMPA receptor sites.; format: protein-complex assay
[2] = Inhibition of the binding of radioligand [3H]AMPA in the presence at Non N-methyl-D-aspartate glutamate receptor
Procedure, shortened: (§1)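 Rat brain membrane [3H]AMPA binding run with 100 mM isothiocyanate present, so both high- and low-affinity AMPA sites are detected. Competitors were tested over concentration ranges of 1–1000 μM, and the IC50 was calculated from displacement data.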

[3] = species on record: Rattus norvegicus; assay: Neuroprotective effect evaluated for excitatory amino acid receptor antagonism with the concentration at 1 uL in the corpus striatum of 3 rats with choline acetyltransferase as the marker enzyme.; format: functional
Procedure, shortened: (§2)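 Rat corpus striatum, stereotaxic infusion under […] anaesthesia (4 mL/kg ip). 1 μL solution held KAIN 10 nmol, quinolinic acid 300 nmol or AMPA 100 nmol, with or without antagonist 150 nmol. After 3 days recovery, striatum was homogenized in Tris-HCl/Triton X-100 and spun at 10000g. Choline acetyltransferase and glutamic acid decarboxylase activities were read as percent of non-lesioned tissue.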

[4] = species on record: Rattus norvegicus; assay: Neuroprotective effect evaluated for excitatory amino acid receptor antagonism with the concentration at 1 uL in the corpus striatum of 3 rats with glutamic acid decarboxylase as the marker enzyme.; format: functional; procedure, shortened: as §2
[5] = species on record: Rattus norvegicus; assay: Neuroprotective effect evaluated for excitatory amino acid receptor antagonism with the concentration at 1 uL in the corpus striatum of 14 rats with choline acetyltransferase as the marker enzyme.; format: functional; set-up: concentration or dose not given beside the values
Procedure, shortened: (§3)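 […]-anaesthetised rats (4 mL/kg ip), stereotaxic cannula into corpus striatum; 1 µL infused containing kainate (10 nmol), quinolinic acid (300 nmol) or AMPA (100 nmol), with or without co-infused antagonist. After 3-day recovery, striata were homogenised in 50 mM Tris-HCl pH 7.4 with 0.2% Triton X-100 and spun 10000g for 10 min. Choline acetyltransferase or glutamic acid decarboxylase activity was reported as % remaining versus non-lesioned striatum.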

[6] = species on record: Rattus norvegicus; assay: Neuroprotective effect evaluated for excitatory amino acid receptor antagonism with the concentration at 1 uL in the corpus striatum of 14 rats with glutamic acid decarboxylase as the marker enzyme.; format: functional; procedure, shortened: as §3
[7] = species on record: Rattus norvegicus; assay: Neuroprotective effect evaluated for excitatory amino acid receptor antagonism with the concentration at 1 uL in the corpus striatum of 7 rats with choline acetyltransferase as the marker enzyme.; format: functional; procedure, shortened: as §3
[8] = species on record: Rattus norvegicus; assay: Neuroprotective effect evaluated for excitatory amino acid receptor antagonism with the concentration at 1 uL in the corpus striatum of 7 rats with glutamic acid decarboxylase as the marker enzyme.; format: functional; procedure, shortened: as §3
[9] = Inhibition of the binding of radioligand [3H]AMPA in the presence of the compound. at Non N-methyl-D-aspartate glutamate receptor; procedure, shortened: as §1
[10] = species on record: Rattus norvegicus; assay: Neuroprotective effect evaluated for excitatory amino acid receptor antagonism with the concentration at 1 uL in the corpus striatum of 5 rats with choline acetyltransferase as the marker enzyme.; format: functional; procedure, shortened: as §3
[11] = species on record: Rattus norvegicus; assay: Neuroprotective effect evaluated for excitatory amino acid receptor antagonism with the concentration at 1 uL in the corpus striatum of 5 rats with glutamic acid decarboxylase as the marker enzyme.; format: functional; procedure, shortened: as §3
[12] = species on record: Rattus norvegicus; assay: Neuroprotective effect evaluated for excitatory amino acid receptor antagonism with the concentration at 1 uL in the corpus striatum of 9 rats with choline acetyltransferase as the marker enzyme.; format: functional; procedure, shortened: as §3
[13] = species on record: Rattus norvegicus; assay: Neuroprotective effect evaluated for excitatory amino acid receptor antagonism with the concentration at 1 uL in the corpus striatum of 9 rats with glutamic acid decarboxylase as the marker enzyme.; format: functional; procedure, shortened: as §3

For `Cc1onc(OCC(=O)O)c1CC(N)C(=O)O` (stereo unspecified), the IC50 [1] was 98 µM and the IC50 [2] was 90 µM.

`Cc1onc(OCC(=O)O)c1CC(N)C(=O)O.O=C(O)c1cccnc1C(=O)O` (stereo unspecified) gave an Enzyme activity [3] of 52% and an Enzyme activity [4] of 64%.

Work on `Cc1onc(O)c1CC(N)C(=O)O.Cc1onc(OCC(=O)O)c1CC(N)C(=O)O` (stereo unspecified) yielded an Enzyme activity [5] of 68% and an Enzyme activity [6] of 62%.

Compound `C=C(C)[C@H]1CN[C@H](C(=O)O)[C@H]1CC(=O)O` [KAINIC ACID] has an Enzyme activity [7] of 34% and an Enzyme activity [8] of 44%.

`Cc1onc(O)c1Cn1oc(C)c(CC(N)C(=O)O)c1=O` (stereo unspecified) gave an IC50 [1] of 335 µM and an IC50 [9] of 29 µM.

Work on `Cc1onc(O)c1CC(N)C(=O)O.O=C(O)C1CN(CCCP(=O)(O)O)CCN1` (stereo unspecified) yielded an Enzyme activity [7] of 55% and an Enzyme activity [8] of 50%.

In the case of `O=C(O)c1cccnc1C(=O)O` [QUINOLINIC ACID], the Enzyme activity [5] is reported as 61% and the Enzyme activity [6] is reported as 53%.

For `O=C(O)C1CN(CCCP(=O)(O)O)CCN1.O=C(O)c1cccnc1C(=O)O` (stereo unspecified), the Enzyme activity [10] was 98% and the Enzyme activity [11] was 99%.

Work on `Cc1onc(O)c1CC(N)C(=O)O.Cc1onc(O)c1Cn1oc(C)c(CC(N)C(=O)O)c1=O` (stereo unspecified) yielded an Enzyme activity [12] of 53% and an Enzyme activity [13] of 39%.

In the case of `Cc1onc(O)c1CC(N)C(=O)O` [(R,S)-AMPA], the Enzyme activity [5] is reported as 53% and 40%.

`Cc1onc(O)c1Cn1oc(C)c(CC(N)C(=O)O)c1=O.O=C(O)c1cccnc1C(=O)O` (stereo unspecified) gave an Enzyme activity [10] of 50% and an Enzyme activity [11] of 49%.
